# How the values were obtained:
# [1] = tested on: ACHN; test: Cytotoxicity against human ACHN cells after 72 hrs by CCK8 assay; format: functional, cell-based
# Outline: (§1)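 ACHN cells grown in MEM with 10% FBS; OS-RC-2 and 786-O cells grown in RPMI1640 with 10% FBS. Seeded at 400 to 800 cells/well and treated with a 9-point series from 100 down to 0.00153 μM, or solvent control, for 72 h. Viability read by CCK-8 absorbance at 450 nm in triplicate. IC50 taken from dose–response curves.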
# [2] = tested on: 786-0; test: Cytotoxicity against human 786-O cells after 72 hrs by CCK8 assay; format: functional, cell-based; settings: 786-0, 72 h; outline: as §1
# [3] = tested on: OS-RC-2; test: Cytotoxicity against human OS-RC2 cells after 72 hrs by CCK8 assay; format: functional, cell-based; settings: OS-RC-2, 72 h; outline: as §1
# [4] = tested on: 786-0; test: Cell cycle arrest in human 786-O cells assessed as accumulation at G0/G1 phase at 1 uM after 24 hrs by propidium iodide staining based flow cytometric method (reference value: 42.07%); format: functional
# [5] = tested on: 786-0; test: Induction of apoptosis in human 786-O cells assessed as late apoptotic cells at 1 uM after 24 hrs by Annexin-V-FITC/propidium iodide staining based flow cytometric method (reference value: 7%); format: functional
# [6] = tested on: 786-0; test: Cell cycle arrest in human 786-O cells assessed as accumulation at S phase at 2 uM after 72 hrs by propidium iodide staining based flow cytometric method (reference value: 42.76%); format: functional
# [7] = tested on: 786-0; test: Cell cycle arrest in human 786-O cells assessed as accumulation at S phase at 1 uM after 24 hrs by propidium iodide staining based flow cytometric method (reference value: 47.35%); format: functional
# [8] = tested on: 786-0; test: Cell cycle arrest in human 786-O cells assessed as accumulation at G0/G1 phase at 2 uM after 72 hrs by propidium iodide staining based flow cytometric method (reference value: 44.95%); format: functional
# [9] = tested on: 786-0; test: Induction of apoptosis in human 786-O cells assessed as live cells at 1 uM after 72 hrs by Annexin-V-FITC/propidium iodide staining based flow cytometric method (reference value: 82.2%); format: functional
# [10] = tested on: RAW264.7; test: Cytotoxicity against mouse RAW264.7 cells at 0.5 to 4 uM after 8 hrs by MTT assay; format: cell-based; settings: raw264.7, 8 h
# Outline: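 Luciferase-reporter RAW264.7 cells received compounds at 4, 2, 1 and 0.5 μM for 30 min, then 1 μg/mL LPS for 8 h. Viability at these concentrations was assessed by MTT.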
# [11] = tested on: 786-0; test: Induction of apoptosis in human 786-O cells assessed as early apoptotic cells at 2 uM after 72 hrs by Annexin-V-FITC/propidium iodide staining based flow cytometric method (reference value: 1.2%); format: functional
# [12] = tested on: 786-0; test: Cell cycle arrest in human 786-O cells assessed as accumulation at G2/M phase at 1 uM after 24 hrs by propidium iodide staining based flow cytometric method (reference value: 10.58%); format: functional
# [13] = tested on: 786-0; test: Induction of apoptosis in human 786-O cells assessed as necrotic cells at 1 uM after 24 hrs by Annexin-V-FITC/propidium iodide staining based flow cytometric method (reference value: 10%); format: functional
# [14] = tested on: 786-0; test: Induction of apoptosis in human 786-O cells assessed as early apoptotic cells at 2 uM after 24 hrs by Annexin-V-FITC/propidium iodide staining based flow cytometric method (reference value: 1.6%); format: functional
# [15] = tested on: 786-0; test: Induction of apoptosis in human 786-O cells assessed as live cells at 1 uM after 24 hrs by Annexin-V-FITC/propidium iodide staining based flow cytometric method (reference value: 81.4%); format: functional
# [16] = tested on: 786-0; test: Cell cycle arrest in human 786-O cells assessed as accumulation at S phase at 1 uM after 72 hrs by propidium iodide staining based flow cytometric method (reference value: 42.76%); format: functional
# [17] = tested on: 786-0; test: Induction of apoptosis in human 786-O cells assessed as late apoptotic cells at 1 uM after 72 hrs by Annexin-V-FITC/propidium iodide staining based flow cytometric method (reference value: 4.2%); format: functional
# [18] = tested on: 786-0; test: Induction of apoptosis in human 786-O cells assessed as live cells at 2 uM after 72 hrs by Annexin-V-FITC/propidium iodide staining based flow cytometric method (reference value: 82.2%); format: functional
# [19] = tested on: 786-0; test: Induction of apoptosis in human 786-O cells assessed as late apoptotic cells at 2 uM after 72 hrs by Annexin-V-FITC/propidium iodide staining based flow cytometric method (reference value: 4.2%); format: functional
# [20] = tested on: 786-0; test: Induction of apoptosis in human 786-O cells assessed as necrotic cells at 2 uM after 72 hrs by Annexin-V-FITC/propidium iodide staining based flow cytometric method (reference value: 12.5%); format: functional
# [21] = tested on: 786-0; test: Cell cycle arrest in human 786-O cells assessed as accumulation at G0/G1 phase at 1 uM after 72 hrs by propidium iodide staining based flow cytometric method (reference value: 44.95%); format: functional
# [22] = tested on: 786-0; test: Induction of apoptosis in human 786-O cells assessed as necrotic cells at 1 uM after 72 hrs by Annexin-V-FITC/propidium iodide staining based flow cytometric method (reference value: 12.5%); format: functional
# [23] = tested on: 786-0; test: Cell cycle arrest in human 786-O cells assessed as accumulation at G2/M phase at 2 uM after 24 hrs by propidium iodide staining based flow cytometric method (reference value: 10.58%); format: functional
# [24] = tested on: 786-0; test: Induction of apoptosis in human 786-O cells assessed as live cells at 2 uM after 24 hrs by Annexin-V-FITC/propidium iodide staining based flow cytometric method (reference value: 81.4%); format: functional
# [25] = tested on: 786-0; test: Cell cycle arrest in human 786-O cells assessed as accumulation at G0/G1 phase at 2 uM after 24 hrs by propidium iodide staining based flow cytometric method (reference value: 42.07%); format: functional
# [26] = tested on: 786-0; test: Cell cycle arrest in human 786-O cells assessed as accumulation at S phase at 2 uM after 24 hrs by propidium iodide staining based flow cytometric method (reference value: 47.35%); format: functional
# [27] = tested on: 786-0; test: Induction of apoptosis in human 786-O cells assessed as necrotic cells at 2 uM after 24 hrs by Annexin-V-FITC/propidium iodide staining based flow cytometric method (reference value: 10%); format: functional
# [28] = tested on: 786-0; test: Induction of apoptosis in human 786-O cells assessed as late apoptotic cells at 2 uM after 24 hrs by Annexin-V-FITC/propidium iodide staining based flow cytometric method (reference value: 7%); format: functional
# [29] = tested on: 786-0; test: Induction of apoptosis in human 786-O cells assessed as early apoptotic cells at 1 uM after 72 hrs by Annexin-V-FITC/propidium iodide staining based flow cytometric method (reference value: 1.2%); format: functional
# [30] = tested on: 786-0; test: Cell cycle arrest in human 786-O cells assessed as accumulation at G2/M phase at 2 uM after 72 hrs by propidium iodide staining based flow cytometric method (reference value: 12.29%); format: functional
# [31] = tested on: 786-0; test: Induction of apoptosis in human 786-O cells assessed as early apoptotic cells at 1 uM after 24 hrs by Annexin-V-FITC/propidium iodide staining based flow cytometric method (reference value: 1.6%); format: functional
# [32] = tested on: 786-0; test: Cell cycle arrest in human 786-O cells assessed as accumulation at G2/M phase at 1 uM after 72 hrs by propidium iodide staining based flow cytometric method (reference value: 12.29%); format: functional
# [33] = tested on: RAW264.7; test: Inhibition of LPS-induced NFkappaB (unknown origin) activation expressed in mouse RAW264.7 cells at 4 uM pretreated for 30 mins followed by LPS-stimulation after 8 hrs by luciferase reporter gene assay relative to control; format: cell-based; settings: Homo sapiens
# Outline: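 RAW264.7 cells stably carrying an NF-κB luciferase reporter were pretreated with compounds for 30 min at 4, 2, 1 and 0.5 μM. They were then stimulated with 1 μg/mL LPS for 8 h. Luciferase activity was measured in triplicate. BAY11-7082 at 5 μM served as positive control.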
smiles,measurement,setting,value
C[C@]1(CO)CCC[C@@]2(C)[C@H]1[C@H](OC(=O)c1ccc([N+](=O)[O-])cc1)C=C1C(=O)OC[C@@]12O,IC50,[1],1.5 µM
same,IC50,[2],0.89 µM
same,IC50,[3],1.5 µM
CC(=O)OC[C@@]1(C)CCC[C@@]2(C)[C@H]1[C@H](OC(=O)c1ccc([N+](=O)[O-])cc1)C=C1C(=O)OC[C@@]12O,Activity,[4],38%
same,Activity,[5],4.3%
same,Activity,[6],35.56%
same,IC50,[1],4.1 µM
same,Activity,[7],47%
same,Activity,[8],51.06%
same,Activity,[9],74.7%
same,Activity,[10],Non-Toxic
same,Activity,[11],1%
same,Activity,[12],8.53%
same,Activity,[13],15.8%
same,Activity,[14],1.1%
same,Activity,[15],78.6%
same,Activity,[16],32.77%
same,Activity,[17],5%
same,Activity,[18],58.3%
same,Activity,[19],9.1%
same,Activity,[20],31.5%
same,IC50,[2],2.3 µM
same,Activity,[21],54.16%
same,Activity,[22],18.6%
same,Activity,[23],7.86%
same,Activity,[24],66.5%
same,Activity,[25],42.23%
same,Activity,[26],49.91%
same,Activity,[27],26%
same,Activity,[28],6.5%
same,Activity,[29],1.7%
same,IC50,[3],5.3 µM
same,Activity,[30],13.38%
same,Activity,[31],1.3%
same,Activity,[32],13.06%
CC(=O)OC[C@@]1(C)CCC[C@]2(C)[C@H]3COC(=O)C3=C[C@@H](OC(=O)c3ccc([N+](=O)[O-])cc3)[C@@H]12,IC50,[1],13 µM
same,Activity,[10],Non-Toxic
same,IC50,[2],14 µM
same,IC50,[3],11 µM
C[C@]1(COC(=O)c2ccc([N+](=O)[O-])cc2)CCC[C@@]2(C)[C@H]1[C@H](O)C=C1C(=O)OC[C@@]12O,IC50,[1],11 µM
same,IC50,[2],4.3 µM
same,IC50,[3],8.2 µM
CO[C@H]1C2=C(COC2=O)[C@@]2(C)CCC[C@](C)(CO)[C@@H]2[C@@H]1O,Activity,[10],Non-Toxic
C[C@]1(CO)CCC[C@]2(C)[C@H]3COC(=O)C3=C[C@@H](OC(=O)c3ccc([N+](=O)[O-])cc3)[C@@H]12,IC50,[1],25 µM
same,IC50,[2],20 µM
same,IC50,[3],30 µM
C[C@]1(COC(=O)c2ccc([N+](=O)[O-])cc2)CCC[C@]2(C)[C@H]3COC(=O)C3=C[C@@H](O)[C@@H]12,inhibition,[33],16%
same,IC50,[1],30 µM
same,Activity,[10],Non-Toxic
same,IC50,[2],24 µM
same,IC50,[3],23 µM
CNC(=O)c1cc(Oc2ccc(NC(=O)Nc3ccc(Cl)c(C(F)(F)F)c3)cc2)ccn1 [SORAFENIB],IC50,[1],3.4 µM
same,IC50,[2],4.9 µM
same,IC50,[3],7 µM
